Test results published in ChEMBL document CHEMBL1671716, “Antimicrobial susceptibility patterns for recent clinical isolates of anaerobic bacteria in South Korea” (2010).
≈ marks a conversion by molar mass, not a printed value.

Key:
[1] = tested on: Actinomyces naeslundii; experiment: Antimicrobial activity against Actinomyces naeslundii after 48 hrs by agar dilution method; type: functional
How it was run: (§1)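 MICs on clinical anaerobe isolates by the CLSI agar dilution method. Inoculum of 10^5 CFU applied with a Steers replicator. Plates incubated 48 h at 37°C in an anaerobic chamber.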

[2] = tested on: Bacteroides fragilis; experiment: Antimicrobial activity against Bacteroides fragilis after 48 hrs by agar dilution method; type: functional; how it was run: as §1
[3] = tested on: Prevotella intermedia; experiment: Antimicrobial activity against Prevotella intermedia assessed as percent susceptible isolates after 48 hrs by agar dilution method; type: functional
How it was run: (§2)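 CLSI agar dilution (M11-A7); inoculum 10^5 CFU applied by replicator; plates incubated anaerobically 48 h at 37°C. For piperacillin-tazobactam, tazobactam held constant at 4 μg/ml.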

[4] = tested on: Schaalia meyeri; experiment: Antimicrobial activity against Actinomyces meyeri assessed as percent resistant isolates after 48 hrs by agar dilution method; type: functional
How it was run: (§3)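 CLSI agar dilution on recent Korean clinical anaerobe isolates. Inoculum 10^5 CFU per spot by replicator. Plates incubated in an anaerobic chamber at 37°C for 48 h. For piperacillin plus tazobactam, tazobactam was held constant at 4 μg/ml. Resistance and susceptibility rates derived from MICs.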

[5] = tested on: Actinomyces israelii; experiment: Antimicrobial activity against Actinomyces israelii after 48 hrs by agar dilution method; type: functional; how it was run: as §1
[6] = tested on: Peptostreptococcus anaerobius; experiment: Antimicrobial activity against Peptostreptococcus anaerobius assessed as percent susceptible isolates after 48 hrs by agar dilution method; type: functional; how it was run: as §3
[7] = tested on: Actinomyces naeslundii; experiment: Antimicrobial activity against Actinomyces naeslundii assessed as percent resistant isolates after 48 hrs by agar dilution method; type: functional; how it was run: as §3
[8] = tested on: Finegoldia magna; experiment: Antimicrobial activity against Finegoldia magna after 48 hrs by agar dilution method; type: functional; how it was run: as §2
[9] = tested on: Hoylesella oralis; experiment: Antimicrobial activity against Prevotella oralis assessed as percent susceptible isolates after 48 hrs by agar dilution method; type: functional
How it was run: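 CLSI agar dilution MIC testing of clinical isolates. 10^5 CFU spotted by replicator, plates incubated 48 h at 37°C in an anaerobic chamber. Susceptibility rates derived from the MICs.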

[10] = tested on: Bacteroides ovatus; experiment: Antimicrobial activity against Bacteroides ovatus assessed as percent resistant isolates after 48 hrs by agar dilution method; type: functional; how it was run: as §3
[11] = tested on: Bacteroides thetaiotaomicron; experiment: Antimicrobial activity against Bacteroides thetaiotaomicron assessed as percent resistant isolates after 48 hrs by agar dilution method; type: functional; how it was run: as §3
[12] = tested on: Hoylesella oralis; experiment: Antimicrobial activity against Prevotella oralis after 48 hrs by agar dilution method; type: functional; how it was run: as §2
[13] = tested on: Clostridioides difficile; experiment: Antimicrobial activity against Clostridium difficile assessed as percent resistant isolates after 48 hrs by agar dilution method; type: functional
[14] = tested on: Fusobacterium nucleatum; experiment: Antimicrobial activity against Fusobacterium nucleatum after 48 hrs by agar dilution method; type: functional; how it was run: as §2
[15] = tested on: Prevotella buccae; experiment: Antimicrobial activity against Prevotella buccae assessed as percent susceptible isolates after 48 hrs by agar dilution method; type: functional, Segatella buccae; how it was run: as §2
[16] = tested on: Prevotella buccae; experiment: Antimicrobial activity against Prevotella buccae assessed as percent resistant isolates after 48 hrs by agar dilution method; type: functional, Segatella buccae; how it was run: as §3
[17] = tested on: Eubacterium sp.; experiment: Antimicrobial activity against Eubacterium sp. after 48 hrs by agar dilution method; type: functional; how it was run: as §2
[18] = tested on: Actinomyces israelii; experiment: Antimicrobial activity against Actinomyces israelii assessed as percent resistant isolates after 48 hrs by agar dilution method; type: functional; how it was run: as §3
[19] = tested on: Bifidobacterium adolescentis; experiment: Antimicrobial activity against Bifidobacterium adolescentis after 48 hrs by agar dilution method; type: functional; how it was run: as §1
[20] = tested on: Clostridium perfringens; experiment: Antimicrobial activity against Clostridium perfringens assessed as percent susceptible isolates after 48 hrs by agar dilution method; type: functional
[21] = tested on: Clostridium perfringens; experiment: Antimicrobial activity against Clostridium perfringens after 48 hrs by agar dilution method; type: functional
[22] = tested on: Parabacteroides distasonis; experiment: Antimicrobial activity against Bacteroides distasonis after 48 hrs by agar dilution method; type: functional; how it was run: as §1
[23] = tested on: Fusobacterium varium; experiment: Antimicrobial activity against Fusobacterium varium after 48 hrs by agar dilution method; type: functional; how it was run: as §2
[24] = tested on: Prevotella bivia; experiment: Antimicrobial activity against Prevotella bivia after 48 hrs by agar dilution method; type: functional; how it was run: as §2
[25] = tested on: Clostridioides difficile; experiment: Antimicrobial activity against Clostridium difficile assessed as percent susceptible isolates after 48 hrs by agar dilution method; type: functional
[26] = tested on: Phocaeicola vulgatus; experiment: Antimicrobial activity against Bacteroides vulgatus assessed as percent resistant isolates after 48 hrs by agar dilution method; type: functional; how it was run: as §3
[27] = tested on: Prevotella intermedia; experiment: Antimicrobial activity against Prevotella intermedia assessed as percent resistant isolates after 48 hrs by agar dilution method; type: functional; how it was run: as §3
[28] = tested on: Finegoldia magna; experiment: Antimicrobial activity against Finegoldia magna assessed as percent susceptible isolates after 48 hrs by agar dilution method; type: functional; how it was run: as §2
[29] = tested on: Bacteroides fragilis; experiment: Antimicrobial activity against Bacteroides fragilis assessed as percent resistant isolates after 48 hrs by agar dilution method; type: functional; how it was run: as §3
[30] = tested on: Clostridioides difficile; experiment: Antimicrobial activity against Clostridium difficile after 48 hrs by agar dilution method; type: functional
[31] = tested on: Prevotella bivia; experiment: Antimicrobial activity against Prevotella bivia assessed as percent resistant isolates after 48 hrs by agar dilution method; type: functional; how it was run: as §3
[32] = tested on: Bacteroides thetaiotaomicron; experiment: Antimicrobial activity against Bacteroides thetaiotaomicron assessed as percent susceptible isolates after 48 hrs by agar dilution method; type: functional
[33] = tested on: Bifidobacterium adolescentis; experiment: Antimicrobial activity against Bifidobacterium adolescentis assessed as percent resistant isolates after 48 hrs by agar dilution method; type: functional; how it was run: as §3
[34] = tested on: Eubacterium sp.; experiment: Antimicrobial activity against Eubacterium sp. assessed as percent resistant isolates after 48 hrs by agar dilution method; type: functional; how it was run: as §3
[35] = tested on: Schaalia meyeri; experiment: Antimicrobial activity against Actinomyces meyeri after 48 hrs by agar dilution method; type: functional; how it was run: as §1
[36] = tested on: Eggerthella lenta; experiment: Antimicrobial activity against Eubacterium lentum assessed as percent resistant isolates after 48 hrs by agar dilution method; type: functional; how it was run: as §3
[37] = tested on: Actinomyces israelii; experiment: Antimicrobial activity against Actinomyces israelii assessed as percent susceptible isolates after 48 hrs by agar dilution method; type: functional
[38] = tested on: Bacteroides caccae; experiment: Antimicrobial activity against Bacteroides caccae assessed as percent resistant isolates after 48 hrs by agar dilution method; type: functional; how it was run: as §3
[39] = tested on: Peptostreptococcus anaerobius; experiment: Antimicrobial activity against Peptostreptococcus anaerobius after 48 hrs by agar dilution method; type: functional; how it was run: as §2
[40] = tested on: Parabacteroides distasonis; experiment: Antimicrobial activity against Bacteroides distasonis assessed as percent susceptible isolates after 48 hrs by agar dilution method; type: functional
[41] = tested on: Eubacterium sp.; experiment: Antimicrobial activity against Eubacterium sp. assessed as percent susceptible isolates after 48 hrs by agar dilution method; type: functional; how it was run: as §2
[42] = tested on: Bacteroides ovatus; experiment: Antimicrobial activity against Bacteroides ovatus after 48 hrs by agar dilution method; type: functional; how it was run: as §1
[43] = tested on: Finegoldia magna; experiment: Antimicrobial activity against Finegoldia magna assessed as percent resistant isolates after 48 hrs by agar dilution method; type: functional; how it was run: as §3
[44] = tested on: Parvimonas micra; experiment: Antimicrobial activity against Peptostreptococcus micros assessed as percent susceptible isolates after 48 hrs by agar dilution method; type: functional; how it was run: as §3
[45] = tested on: Phocaeicola vulgatus; experiment: Antimicrobial activity against Bacteroides vulgatus assessed as percent susceptible isolates after 48 hrs by agar dilution method; type: functional
[46] = tested on: Anaerococcus prevotii; experiment: Antimicrobial activity against Anaerococcus prevotii assessed as percent resistant isolates after 48 hrs by agar dilution method; type: functional; how it was run: as §3
[47] = tested on: Schaalia odontolytica; experiment: Antimicrobial activity against Actinomyces odontolyticus after 48 hrs by agar dilution method; type: functional; how it was run: as §1
[48] = tested on: Bacteroides thetaiotaomicron; experiment: Antimicrobial activity against Bacteroides thetaiotaomicron after 48 hrs by agar dilution method; type: functional; how it was run: as §1

For `CO[C@@]1(NC(=O)Cc2cccs2)C(=O)N2C(C(=O)O)=C(COC(N)=O)CS[C@@H]21` [CEFOXITIN], which MIC50 [1] is on record?
Its MIC50 is 2 mg/L (≈ 4.68 µM).

And the MIC90 [1]?
Its MIC90 is 16 mg/L (≈ 37.4 µM).

And the MIC50 [2]?
The MIC50 was 16 mg/L (≈ 37.4 µM).

And the MIC90 [2]?
The MIC90 was 32 mg/L (≈ 74.9 µM).

And the Activity [3]?
Its Activity is 100%.

What about the Activity [4] of the same molecule?
The Activity was 0%.

And the MIC50 [5]?
Its MIC50 is 2 mg/L (≈ 4.68 µM).

What about the MIC90 [5] of the same molecule?
The MIC90 was 16 mg/L (≈ 37.4 µM).

What about the Activity [6] of the same molecule?
The Activity was 100%.

What about the Activity [7] of the same molecule?
The Activity was 0%.

What about the MIC50 [8] of the same molecule?
The MIC50 was 0.5 mg/L (≈ 1.17 µM).

And the MIC90 [8]?
The MIC90 was 1 mg/L (≈ 2.34 µM).

What about the Activity [9] of the same molecule?
The Activity was 89%.

And the Activity [10]?
The Activity was 7%.

And the Activity [11]?
The Activity was 7%.

What about the MIC50 [12] of the same molecule?
The MIC50 was 1 mg/L (≈ 2.34 µM).

And the MIC90 [12]?
Its MIC90 is 32 mg/L (≈ 74.9 µM).

And the Activity [13]?
The Activity was 100%.

And the MIC [14]?
Its MIC is 0.06 mg/L (≈ 0.14 µM).

And the Activity [15]?
The Activity was 89%.

What about the Activity [16] of the same molecule?
The Activity was 0%.

And the MIC50 [17]?
The MIC50 was 2 mg/L (≈ 4.68 µM).

And the MIC90 [17]?
Its MIC90 is 16 mg/L (≈ 37.4 µM).

And the Activity [18]?
The Activity was 0%.

And the MIC50 [19]?
Its MIC50 is 2 mg/L (≈ 4.68 µM).

And the MIC90 [19]?
Its MIC90 is 16 mg/L (≈ 37.4 µM).

And the Activity [20]?
Its Activity is 100%.

And the MIC50 [21]?
Its MIC50 is 1 mg/L (≈ 2.34 µM).

And the MIC90 [21]?
The MIC90 was 2 mg/L (≈ 4.68 µM).

And the MIC50 [22]?
Its MIC50 is 32 mg/L (≈ 74.9 µM).

And the MIC90 [22]?
The MIC90 was 32 mg/L (≈ 74.9 µM).

What about the MIC [23] of the same molecule?
The MIC was 0.06 mg/L (≈ 0.14 µM).

What about the MIC50 [24] of the same molecule?
Its MIC50 is 1 mg/L (≈ 2.34 µM).

What about the MIC90 [24] of the same molecule?
Its MIC90 is 32 mg/L (≈ 74.9 µM).

And the Activity [25]?
The Activity was 0%.

What about the Activity [26] of the same molecule?
The Activity was 7%.

What about the Activity [27] of the same molecule?
Its Activity is 0%.

And the Activity [28]?
Its Activity is 100%.

And the Activity [29]?
The Activity was 5%.

What about the MIC [30] of the same molecule?
The MIC was 64 mg/L (≈ 150 µM).

And the MIC50 [30]?
The MIC50 was 64 mg/L (≈ 150 µM).

And the MIC90 [30]?
Its MIC90 is greater than 128 mg/L.

And the Activity [31]?
Its Activity is 0%.

What about the Activity [32] of the same molecule?
Its Activity is 25%.

What about the Activity [33] of the same molecule?
The Activity was 0%.

What about the Activity [34] of the same molecule?
The Activity was 0%.

What about the MIC50 [35] of the same molecule?
The MIC50 was 2 mg/L (≈ 4.68 µM).

What about the MIC90 [35] of the same molecule?
Its MIC90 is 16 mg/L (≈ 37.4 µM).

And the Activity [36]?
The Activity was 0%.

And the Activity [37]?
Its Activity is 92%.

And the Activity [38]?
Its Activity is 7%.

And the MIC50 [39]?
The MIC50 was 1 mg/L (≈ 2.34 µM).

What about the MIC90 [39] of the same molecule?
Its MIC90 is 16 mg/L (≈ 37.4 µM).

And the Activity [40]?
The Activity was 25%.

What about the Activity [41] of the same molecule?
The Activity was 92%.

What about the MIC50 [42] of the same molecule?
Its MIC50 is 32 mg/L (≈ 74.9 µM).

And the MIC90 [42]?
Its MIC90 is 32 mg/L (≈ 74.9 µM).

And the Activity [43]?
The Activity was 0%.

What about the Activity [44] of the same molecule?
The Activity was 0%.

And the Activity [45]?
Its Activity is 25%.

And the Activity [46]?
The Activity was 0%.

What about the MIC50 [47] of the same molecule?
The MIC50 was 2 mg/L (≈ 4.68 µM).

What about the MIC90 [47] of the same molecule?
Its MIC90 is 16 mg/L (≈ 37.4 µM).

What about the MIC50 [48] of the same molecule?
The MIC50 was 32 mg/L (≈ 74.9 µM).

What about the MIC90 [48] of the same molecule?
Its MIC90 is 32 mg/L (≈ 74.9 µM).
